Compounds with a hit are over-represented: about 2.7% of the library has one in this group of screens.
Yeast life ext = compounds extending yeast replicative lifespan, primary screen, S. cerevisiae, OD615; S. cerevisiae growth with nicotinamide; deaD strain in restrictive glucose medium; inhibition of the nicotinamide effect, % at 10 µM; 0.68% of 130,000 active; AID 775, 2007;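 active = inhibition above a set limit, placed 3 SD over the median of all compounds, cut at about 26% in these data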;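 note: 0% = nicotinamide-treated wells and 100% = cells grown without nicotinamide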
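Assay system: DeaD-strain S. cerevisiae. Medium: CSMM-D glucose medium, restrictive. Reagent: nicotinamide, 1.5 mM, co-present with compound. Compound: 10 µM single point, 0.25% DMSO. Schedule: culture preincubation 4 h, compound exposure 48 h, both 30 °C. Detection: absorbance at 615 nm.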
SDO1 yeast rescue = growth rescue of sdo1-depleted yeast, primary screen, S. cerevisiae, bone marrow failure model; z-score at 10 µM; S. cerevisiae sdo1-depleted JHY4D growth rescue, OD600 30 h; stronger effect = higher value; pdr5 snq2 efflux-pump mutant strain; AID 817, 2007; 0.21% of 140,000 active;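 active = z-score above 3 at both the 24 hr and the 30 hr optical density reads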;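 note: z-score against mean and SD of all compound wells on the same plate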
RAM inhibit = inhibitors of the yeast RAM network, primary screen, dse1pr::URA3 reporter, 5-FOA selection | AID 868, 2007 | 1.8% of 190,000 active | inhibition, % at 50 µM | S. cerevisiae dse1pr::URA3 reporter, 5-FOA growth OD615, 2 d; analog-sensitive cbk1-as2 kinase mutant strain;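 active = inhibition above a set limit, 3 SD over mean compound inhibition, cut at about 8.4% in these data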;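 note: 0% = DMSO-only wells with no growth and 100% = 10 µM 1-NA-PP1 full growth; inhibition rescues growth on 5-FOA so higher OD means more RAM inhibition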
BB579 growth dn = growth inhibitors of yeast BB579 in restrictive medium, primary screen, yeast lifespan-shortening project, S. cerevisiae; AID 804, 2007; inhibition, % at 10 µM; OD615, 48 h; 0.51% of 140,000 active;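 active = inhibition above a set limit, 3 SD over the mean compound inhibition, cut at about 44% in these data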
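System: Saccharomyces cerevisiae DeaD strain BB579, replicative lifespan model yeast | Buffer or medium: Restrictive glucose-based CSMM-D medium | Times: 4 h preincubation and 48 h exposure at 30 °C | Detection: OD615 turbidity measurement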
sdo1 rescue conf = SDO1-depleted yeast growth rescue, concentration-response, diseases of bone marrow failure, JHY4D, OD600. shares compounds with SDO1 yeast rescue. S. cerevisiae JHY4D (SDO1-depleted) growth rescue, 30 h; stronger effect = higher value; efflux-deficient strain, SNQ2 and PDR5 mutated. OD recovery (no concentration beside the values). 44% of 440 active;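 active = yeast growth recovered at 30 hours, either rising with dose fitted slope above 0.001 or with average optical density gain above 0.07, some results past the limit were not filed as active; inactive = growth falling with dose or no effect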;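 note: gain in OD600 from 0 h to 30 h averaged across all seven doses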
Starred values were filed as active, the others as inactive; · = no result shown.

SMILES	Yeast life ext	SDO1 yeast rescue	RAM inhibit	BB579 growth dn	sdo1 rescue conf
O=C(O/N=C\c1ccc(N2CCCCC2)c([N+](=O)[O-])c1)c1ccc(Cl)cc1Cl	-6	-0.27	10*	-50	·
CC(C)C(c1nnnn1CC1CCCO1)N1CCN(Cc2ccc3c(c2)OCO3)CC1 (stereo not given)	0	0.51	1	-75	·
CCNC(=O)COC(=O)c1cc(C)n(-c2ccccc2)c1C	·	·	0	·	·
COc1ccc(NC(=O)C2CCCCN2S(=O)(=O)c2ccc(F)cc2)cc1 (stereo not given)	-6	0.85	2	8	0.042
Cc1ccc(S(=O)(=O)Nc2ccc(N3CCCCC3)cc2)cc1	·	·	1	·	·
CCCc1nnc(SCC(=O)N2CCCC2)n1CC1CCCO1 (stereo not given)	-7	3.2*	1	-46	0.053
Fc1cccc2sc(Nc3nnc(-c4ccccc4)o3)nc12	60*	0.78	0	-41	·
CCCC/C(C)=N/NC(=O)Nc1ccccc1	-22	0.03	1	-45	·
Cn1nnnc1SCc1nc2ccccc2s1	-12	0.78	1	-22	·
CCOC(=O)c1ccc(NC(=O)c2ccccc2[N+](=O)[O-])cc1	-3	-0.91	0	3	·
O=C(CSCCN1C(=O)c2ccccc2C1=O)Nc1ccc2ccccc2c1	4	-0.7	9.2*	-9	·
O=c1[nH]c(Nc2ccccc2)cc2ccccc12	-19	-0.9	0	48*	·
CCOC(=O)c1c(C)n(C)c2ccc(OC)c([N+](=O)[O-])c12	·	·	0	·	·
O=C1CSC(=S)N1c1cccnc1	-2	0.53	-1	44*	·
Cc1cc(NC(=O)c2cc(C(C)C)on2)nn1Cc1ccc(Cl)cc1	-6	-1.1	9.3*	-37	·
COc1ccccc1Oc1c(C)oc2cc(OC(=O)c3ccco3)ccc2c1=O	18	-0.33	3	-47	·
Cc1nn(C(C)(C)C)c(OC(=O)c2ccco2)c1Sc1ccccc1	47	-0.92	6	-33	·
CN1CC=C2C(C#N)=C(N)C(C#N)(C#N)[C@H](c3ccoc3)[C@H]2C1	-8	3.4*	2	-41	0.05
COc1ccc([C@H]2[C@H](C(=O)C(C)(C)C)N3N=Cc4ccccc4C3[C@]23N=C(c2ccccc2)OC3=O)cc1 (stereo not given in full)	-7	-1.8	3	-36	·
COc1ccc(N=Cc2c(O)ccc3ccccc23)cc1	·	·	-2	·	·
Cc1ccc(NCc2ccccc2OCc2ccccc2F)cc1	-11	0.19	1	-32	·
COc1ccc2c(c1)S/C(=C\C(=O)c1ccncc1)N2C	-14	-2.4	2	92*	·
CC(C)(C)C(=O)NC(=S)NNC(=O)c1ccc(Cl)cc1Cl	·	·	3	·	·
COc1ccc(CCn2c(=O)[nH]c3cc(C(=O)N4CCN(c5ccccn5)CC4)ccc3c2=O)cc1OC	·	·	2	·	·
CC(C)(C)[C@@H]1C=C(C(=O)Nc2ccccc2)O[C@H](OCc2ccc(CO)cc2)C1	·	·	8.5*	·	·
SMILES	Yeast life ext	SDO1 yeast rescue	RAM inhibit	BB579 growth dn	sdo1 rescue conf
CC(=O)N1CCC(=NNc2ccc(S(=O)(=O)N3CCOCC3)cc2[N+](=O)[O-])CC1	-2	12*	0	-14	0.044
Cc1ccc(NC(=O)/C(C#N)=C(\N)C(Cl)(Cl)Cl)nc1	·	·	1	·	·
CCCc1nnc(SCC(=O)N2CCCCC2)n1CC1CCCO1 (stereo not given)	-4	0.19	2	-20	·
CC(C)CC(=O)O/N=C1\C(=O)N(Cc2ccc(Cl)cc2)c2ccc([N+](=O)[O-])cc21	1	-1.8	8.4*	-26	·
Cc1nc2cc(NC(=O)c3ccc(N4C(=O)CCC4=O)cc3)ccc2s1	·	·	1	·	·
CCOCCOC(=O)C(C)Oc1ccc(Oc2ncc(Cl)cc2Cl)cc1 (stereo not given)	0	6.9*	0	-8	0.11*
Cn1c(=O)[nH]c(=O)c2c1nc(N1CCCCCC1)n2CC(N)=O	·	0.75	0	-2	·
CC1=Nc2ccccc2/C1=C\c1nc(-c2ccc(F)cc2)oc1O	-15	-1.4	8.6*	-32	·
O=C1c2cc([N+](=O)[O-])cc3cc([N+](=O)[O-])cc(c23)C(=O)N1c1ccccn1	32*	-0.49	1	-16	·
CCOc1ccc(C(=O)Nc2cccc3ncccc23)cc1Br	·	·	1	·	·
CCOC(=O)c1c(C)c(C(=O)NCc2ccc3c(c2)OCO3)c(C)n1CC	1	-1.4	2	-19	·
CC(C)NC(=O)CSCc1cccc(Br)c1	-7	5.2*	1	-57	0.064
Cc1ccccc1Nc1ncnc(N)n1	·	·	0	·	·
COc1ccccc1C(=O)OCC(=O)Nc1ccc(OC(F)F)cc1	-14	0.15	1	-28	·
COC(=O)c1nn(-c2ccccc2)c2nnc(Cc3ccc(C)cc3)c(=O)n12	-1	0.6	4	-19	·
CSc1nnc(Cn2c(=O)sc3ccccc32)n1C	-1	0.66	0	-13	·
COc1ccccc1-c1cc(C(F)(F)F)nc(N2CCN(c3ccc(F)cc3)CC2)n1	·	-0.28	8	-49	·
CN1CCN(CC(=O)N2CCn3c4c(c5cc(C6CCCCC6)ccc53)CCCC42)CC1 (stereo not given)	-23	-2.9	-2	100*	·
Cc1cc([N+](=O)[O-])nn1CCCC(=O)Nc1cc(Oc2ccc(F)cc2)cc([N+](=O)[O-])c1	7	-0.81	8.9*	-37	·
Cc1cc2cc3c(cc2nc1SCC(=O)OC(C)C)OCCO3	-23	3.1*	3	5	0.042
CCOC(=O)C(=NCCCN(C)C)NNc1cc(C(F)(F)F)ccc1Cl	·	·	0	·	·
Cc1ccc(-c2noc(CN(C(=O)CCCCCN3C(=O)c4ccccc4C3=O)C(C)C)n2)cc1	8	-1.4	9.8*	-2	·
CC(C)CCN1CCN(CC#Cc2ccccc2)CC1CCO (stereo not given)	·	·	1	·	·
NC(=O)CSc1nc(-c2ccccc2)c(-c2ccccc2)o1	·	-1.2	11*	-40	·
Cc1ccc(NC(=O)/C(=C/c2cccs2)NC(=O)c2ccco2)c(C)c1	0	0.56	-1	-14	·
O=C(O)c1cc([N+](=O)[O-])ccc1NCCO	0	0.19	5	0	·
Cc1nn(CC(O)CN2c3ccccc3Sc3ccccc32)c(C)c1Br (stereo not given)	-7	4.5*	3	-66	0.045
CCCn1c(/N=C/c2c[nH]c3ccccc23)nc2ccccc21	-24	-1.9	0	-28	·
